Screening results (PubChem)
MrgX1 PAM: positive allosteric modulators of MrgX1, primary screen, HEK293 cells, Fluo-4 calcium flux; Mas-related G-protein coupled receptor member X1 (Homo sapiens), Q96LB2; FDSS; hits give high values; B-score at 10 µM; 310,000 tested, 0.63% active; AID 588675, 2011;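 active = plate-corrected calcium response at least 3 library SD above typical, normal starting fluorescence, not activating the receptor alone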;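 note: compound read alongside a low EC10 to EC30 dose of BAM8-22 agonist; peak minus trough fluorescence over baseline measured at the second addition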
Target sequence (Q96LB2 whole entry, looked up): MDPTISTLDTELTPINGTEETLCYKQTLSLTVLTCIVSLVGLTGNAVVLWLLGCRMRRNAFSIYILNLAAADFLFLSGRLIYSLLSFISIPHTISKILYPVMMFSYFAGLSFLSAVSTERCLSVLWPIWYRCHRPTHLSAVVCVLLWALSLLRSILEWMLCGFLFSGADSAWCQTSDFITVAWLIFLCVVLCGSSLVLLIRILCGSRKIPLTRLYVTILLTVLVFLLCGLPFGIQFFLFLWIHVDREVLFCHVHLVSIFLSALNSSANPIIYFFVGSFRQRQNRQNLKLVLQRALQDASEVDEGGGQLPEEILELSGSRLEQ
RGS4 block: RGS4 inhibitors, primary screen, cell-based, HEK293 M3R inducible RGS4, calcium flux | Regulator of G-protein signaling 4 (Homo sapiens), P49798 | Fluo-4 calcium flux; hits give high values; triggered by carbachol at its EC20 | B-score at 10 µM | 310,000 tested, 0.45% active | AID 463165, 2010;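 active = B-score, a plate-corrected calcium signal, over three deviations above library mean, with baseline fluorescence within five deviations of library mean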;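 note: RGS4 expression induced by doxycycline in cells with stable M3 receptor; B-score is computed from the integrated fluorescence ratio over baseline after carbachol; higher B-score means a larger calcium signal and so more RGS4 inhibition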
Target sequence (P49798 whole entry, looked up): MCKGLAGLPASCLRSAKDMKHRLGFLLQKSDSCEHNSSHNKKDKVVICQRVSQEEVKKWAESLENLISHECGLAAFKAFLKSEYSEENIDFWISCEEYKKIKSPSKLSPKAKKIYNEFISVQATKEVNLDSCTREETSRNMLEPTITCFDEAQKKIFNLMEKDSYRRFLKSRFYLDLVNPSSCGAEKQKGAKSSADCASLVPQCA
MrgX1 antag: antagonists of human MrgX1 receptor, primary screen, HEK293 cells, Fluo-4 calcium flux; 310,000 tested, 1.3% active; BAM8-22 antagonism; hits give low values; Mas-related G-protein coupled receptor member X1 (Homo sapiens), Q96LB2; B-score at 10 µM; AID 588676, 2011;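 active = calcium-response B-score plate-corrected more than 3 library SD below zero, starting fluorescence within 5 deviations, no agonist response on first addition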;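 note: peak minus trough fluorescence over baseline after final BAM8-22 challenge near maximal dose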
RGS4 act: RGS4 potentiators or activators, primary screen, cell-based, HEK293 M3R inducible RGS4, calcium flux. carbachol calcium flux Fluo4; hits give low values. B-score at 10 µM. 310,000 tested, 0.92% active. AID 463111, 2010;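 active = B-score of the integrated calcium signal more than 4 SD below the library mean, with starting fluorescence not abnormally high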;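 note: negative B-score means reduced calcium response which marks RGS4 activation or potentiation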
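Material: M3R-expressing HEK293 line, RGS4 induced by doxycycline | Schedule: Overnight RGS4 induction, 30 min dye load 37 °C, 20 min compound RT | Measured by: Fluo4 fluorescence kinetic imaging of calcium | Read-out: Integrated calcium ratio converted to B score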
MrgX1 ag: agonists of human MrgX1 receptor, primary screen, HEK293 cells, Fluo-4 calcium flux; Mas-related G-protein coupled receptor member X1 (Homo sapiens), Q96LB2; Fluo-4 calcium fluorescence, agonist mode; hits give high values; B-score at 10 µM; 310,000 tested, 0.44% active;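 active = calcium response B-score plate-corrected fluorescence ratio at least 3 library SD, with starting fluorescence B-score inside 5 SD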
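Material – MrgX1-expressing HEK293 cells · Input – 15,000 cells seeded per well · Dosing – compound as first of three additions · Times – overnight seeding, then 1 h dark dye loading · Measured by – kinetic Fluo-4 NW fluorescence of intracellular calcium · Read-out – B-scored fluorescence response ratio · Benchmarks – positive and negative control wells on each plate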
MrgX1 ag confirm: MrgX1 receptor agonists, duplicate retest, confirmation, HEK293 cells, Fluo-4 calcium flux | shares compounds with MrgX1 ag | Fluo-4 calcium fluorescence, FDSS | activation, % at 10 µM | 600 tested, 78% active | AID 602412, 2012;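 active = calcium signal rise, corrected for plate position, at least 3 library SD high, with starting brightness within 5 such deviations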
HEK293 Ca flux: nonspecific calcium signal in parental HEK293, confirmation, counter-screen for MrgX1 antagonist project, parental HEK293 cells, Fluo-4 calcium flux. shares compounds with MrgX1 antag. Fluo-4 calcium fluorescence, FDSS. fluorescence ratio F(max-min)/F0 at 10 µM. 4,000 tested, 2% active;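 active = duplicate-averaged calcium fluorescence ratio at least three times the standard deviation of buffer wells, a nonspecific response in parental cells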
HEK293 Ca counter: calcium response in parental HEK293 cells, primary screen, counter-screen for MrgX1 allosteric activator project, cell-based, Fluo-4 calcium flux, duplicate; Fluo-4 fluorescence ratio; hits give high values; shares compounds with MrgX1 antag; fluorescence ratio F(max-min)/F0 at 10 µM; 4,000 tested, 0.4% active; AID 624114, 2012;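 active = calcium fluorescence ratio, averaged over duplicates, at least 3 SD of the buffer-well ratio, meaning a nonspecific response in receptor-free cells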;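 note: untransfected parental HEK293 lacking MrgX1 used as counterscreen for MrgX1 allosteric activators; fluorescence change taken during the second addition on a kinetic imager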
HEK293 Ca cntr2: calcium response in parental HEK293 cells, primary screen, counter-screen for MrgX1 agonist project, cell-based, Fluo-4 calcium flux, duplicate, agonist mode | shares compounds with MrgX1 antag | 4,000 tested, 8.7% active | fluorescence ratio F(max-min)/F0 at 10 µM | Fluo-4 calcium fluorescence (FDSS); hits give high values;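 active = calcium fluorescence ratio at least three times the spread of buffer wells, meaning a non-specific response in parental cells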
A number is an active result; i = inactive; nt = not tested or not shown. The list is not random: actives were taken first. Their share in the collection is about 3.5%.

SMILES | MrgX1 PAM | RGS4 block | MrgX1 antag | RGS4 act | MrgX1 ag | MrgX1 ag confirm | HEK293 Ca flux | HEK293 Ca counter | HEK293 Ca cntr2
Cc1ccc(-c2csc3ncn(CC(=O)N4CCOCC4)c(=O)c23)cc1C | i | i | i | i | 32.2 | 134.7% | i | i | i
Cc1ccc(C2C(C#N)=C(N)Oc3n[nH]c(-c4cccnc4)c32)o1 (stereo not drawn) | i | i | i | i | 36 | 167% | i | i | i
CC(C)Cc1csc(NC(=O)c2ccc(Cl)cc2)c1C(=O)O | i | i | i | i | 37 | 223.7% | i | i | 51.7
Nc1ccc2c(c1)CC(=O)c1ccccc1S2 | i | i | i | i | 42.1 | 102.3% | i | i | i
Cc1c([N+](=O)[O-])cnc(Sc2ccccc2)c1[N+](=O)[O-] | i | i | i | i | i | nt | nt | nt | nt
O=C(NC(=S)NNC(=O)c1cccs1)c1ccccc1 | i | i | i | i | 132 | 547% | i | i | 107
COc1ccc(CNc2nc(-c3ccccc3)nn2C(=O)c2ccc([N+](=O)[O-])cc2)cc1 | i | i | i | i | i | nt | nt | nt | nt
CCC(=O)c1ccc(SC(=O)N(C)C)cc1O | i | i | i | i | i | nt | nt | nt | nt
Cc1ccc(-c2cc(NC(=O)CCl)n(-c3ccccc3)n2)cc1 | i | i | i | i | 35.4 | 150.4% | i | i | i
Cc1c(C(O)CN2CCN(Cc3ccc4c(c3)OCO4)CC2)c2ccccc2n1C (stereo not drawn) | i | i | i | i | 33 | i | i | i | i
CCc1cccc(C)c1NC(=S)N1CCCCC1c1cccnc1 (stereo not drawn) | i | i | i | i | 28 | 99.9% | i | i | 48.3
O=C(COC(=O)[C@H](Cc1ccccc1)NC(=O)c1cccs1)NC1CCCCC1 | i | i | i | i | 30 | 195% | i | i | 46
O=C(C1CCCCC1)N1CCN=C1SCc1cccc([N+](=O)[O-])c1 | i | i | i | i | i | nt | nt | nt | nt
O=C(NC(=S)NNC(=O)[C@H]1C[C@@H]1c1ccccc1)c1cccc(F)c1 | i | i | i | i | 159 | 600.2% | i | i | 105
Cc1[nH]n(-c2ccccc2)c(=O)c1N=Nc1nccs1 | i | i | i | i | 65.8 | 261.0% | i | i | 51.5
Cc1nc(Nc2ccc(S(N)(=O)=O)cc2)sc1C(=O)Nc1ccccc1 | i | i | i | i | 32 | 227% | i | i | i
CCc1nc2ccccc2n1CC1CC1(Cl)Cl (stereo not drawn) | i | i | i | i | i | nt | nt | nt | nt
Cc1cccc(CCN2C(Nc3ccccc3)=NC[C@@H]2CC(C)C)c1 | i | nt | i | nt | 114 | 585.9% | i | i | 101
CNc1nc(NCc2ccccc2)c2ccccc2n1 | i | i | i | i | 76 | 253% | i | i | i
Cc1sc2ncnc(NCC(O)c3ccccc3)c2c1C (stereo not drawn) | i | i | i | i | i | nt | nt | nt | nt
Cc1ccc(C)c(S(=O)(=O)c2c[nH]c(=S)[nH]c2=O)c1 | i | i | i | i | i | nt | nt | nt | nt
Nc1ccc(-c2cnc3ccccc3n2)cc1 | i | i | i | i | 28 | 87% | i | i | i
Cc1cc(C)nc(/N=C(\N)Nc2ccc(OCCC(C)C)cc2)n1 | i | i | i | i | 118 | 599% | i | i | 124
Cc1ccc(C(=O)OCC(=O)c2c[nH]c3ccccc23)cc1 | i | i | i | i | i | nt | nt | nt | nt
O=C(c1cccc(C(=O)N2CCN(c3ncccn3)CC2)c1)N1CCN(c2ncccn2)CC1 | i | i | i | i | i | nt | nt | nt | nt
SMILES | MrgX1 PAM | RGS4 block | MrgX1 antag | RGS4 act | MrgX1 ag | MrgX1 ag confirm | HEK293 Ca flux | HEK293 Ca counter | HEK293 Ca cntr2
CC(C)(C)c1cc(C(=O)NNc2cc(C(F)(F)F)ccc2Cl)n(Cc2ccccc2)n1 | i | i | i | i | i | nt | nt | nt | nt
Cc1ccccc1C(=O)Nc1cccc(NC(=S)NC(=O)c2cccs2)c1 | i | i | i | i | i | nt | nt | nt | nt
CC(C)Cn1c(N)c(C(=O)CSc2ncnc3sc4c(c23)CCCC4)c(=O)n(C)c1=O | i | i | i | i | i | nt | nt | nt | nt
O=c1c2ccccc2sn1-c1ccccc1 | i | i | i | i | 41 | 229.0% | i | i | 49.1
Cc1nn(C)c(C)c1CN(Cc1nc(-c2ccc(F)cc2F)oc1C)C1CC1 | i | i | i | i | 56 | 254% | i | i | 49
Nc1ncnc2c1ncn2C1OC(C(=O)NC2CC2)C(O)C1O (stereo not drawn) | i | nt | i | nt | 30 | 100% | i | i | i
COc1cc(-c2ncc3ccccn23)cc(OC)c1OC | i | i | i | i | i | nt | nt | nt | nt
Nc1nc2ccc(S(=O)(=O)N3CCCCC3)cc2s1 | i | i | i | i | 43 | 256% | i | i | 53
O=C(Cn1cnc2ccccc2c1=O)NC1CCS(=O)(=O)C1 (stereo not drawn) | i | i | i | i | i | nt | nt | nt | nt
C[C@]12CCC(=O)C[C@@H]1CC[C@@H]1[C@@H]2CC[C@]2(C)[C@@H](C(=O)COC(=O)CCC(=O)O)CC[C@@H]12 | i | i | i | i | i | nt | nt | nt | nt
COc1ccc(-c2csc(NC(=O)CSc3nc(C)cs3)n2)cc1 | i | i | i | i | i | nt | nt | nt | nt
CCOc1ccc2nc(COC(=O)c3ccncc3)c(C(=O)c3ccccc3)[n+]([O-])c2c1 | i | i | i | i | i | nt | nt | nt | nt
Cc1ccccc1NC(=O)Cc1nc(COC(=O)C(C)C)cs1 | i | i | i | i | i | nt | nt | nt | nt
CCOc1ccccc1N(CC(=O)N1CCCCCC1)S(=O)(=O)c1ccc(C)cc1 | i | i | i | i | 34 | 142% | i | i | 50
CCC(C)[C@H](NC(=O)OC(C)(C)C)C(=O)NCC1CCC(C(=O)N[C@@H](Cc2ccccc2)C(=O)O)CC1 (stereo partly drawn) | i | i | i | i | i | nt | nt | nt | nt
